We go through six molecules from ChEMBL document CHEMBL4359840, “Computationally Driven Structure Optimization, Synthesis, and Biological Evaluation of Imidazole-Based Proprotein Convertase Subtilisin/Kexin 9 (PCSK9) Inhibitors” (J Med Chem, 2019).

The source made the active and inactive calls. No cut-off for these calls is given here.

The target in data set [1] is T1, PCSK9/LDLR (Homo sapiens, UniProt Q8NBP7). Description: (§1) Inhibition of recombinant His-tagged PCSK9 (unknown origin) binding to recombinant […] AB domain (unknown origin) measured after 2 hrs by ELISA. The data set is classed as protein assay. A digest of the protocol:
(§2)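 Commercial kit: compound added with His-tagged PCSK9 to wells coated with recombinant LDLR-AB domain. Bound His-PCSK9 quantified by absorbance at 450 nm. Mean ± s.d. of three independent experiments in duplicate.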
A general note: ELISA stands for enzyme-linked immunosorbent assay.

In data set [2] the target is T2, PCSK9/LDLR (Homo sapiens) (UniProt Q8NBP7+P01130). Description: Inhibition of PCSK9 (unknown origin) interaction with LDLR expressed in human HepG2 cells assessed as LDLR level on cell membrane at 1 uM measured after 2 hrs by in-cell Western analysis (reference value: 30.5 to 47.2%). The class given is cell-based. Also on record: scale not given: the % may be the effect or the level left.
T2 sequence (P01130 22-860 partner limits assumed): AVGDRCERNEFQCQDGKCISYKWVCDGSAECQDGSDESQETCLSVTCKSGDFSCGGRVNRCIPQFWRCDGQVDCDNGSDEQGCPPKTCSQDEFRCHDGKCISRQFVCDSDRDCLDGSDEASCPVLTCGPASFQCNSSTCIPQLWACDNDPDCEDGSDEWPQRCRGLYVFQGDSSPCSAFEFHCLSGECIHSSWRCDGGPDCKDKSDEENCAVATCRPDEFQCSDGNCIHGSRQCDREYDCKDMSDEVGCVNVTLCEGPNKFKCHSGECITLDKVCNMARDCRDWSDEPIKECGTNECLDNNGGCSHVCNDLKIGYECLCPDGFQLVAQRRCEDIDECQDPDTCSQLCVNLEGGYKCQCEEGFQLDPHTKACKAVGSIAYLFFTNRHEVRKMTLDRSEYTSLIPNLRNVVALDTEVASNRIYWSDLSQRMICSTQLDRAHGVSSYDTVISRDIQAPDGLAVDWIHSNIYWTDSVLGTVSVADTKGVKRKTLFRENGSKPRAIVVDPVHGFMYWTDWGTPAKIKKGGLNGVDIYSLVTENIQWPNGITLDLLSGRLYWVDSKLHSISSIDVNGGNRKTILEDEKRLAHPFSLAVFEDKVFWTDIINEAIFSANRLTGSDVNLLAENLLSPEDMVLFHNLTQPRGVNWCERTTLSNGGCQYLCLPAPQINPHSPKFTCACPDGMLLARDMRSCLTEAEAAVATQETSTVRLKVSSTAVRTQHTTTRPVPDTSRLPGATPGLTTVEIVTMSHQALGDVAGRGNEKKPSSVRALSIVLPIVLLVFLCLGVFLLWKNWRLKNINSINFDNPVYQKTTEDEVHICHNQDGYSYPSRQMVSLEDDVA
T2 sequence (Q8NBP7 31-152 limits assumed): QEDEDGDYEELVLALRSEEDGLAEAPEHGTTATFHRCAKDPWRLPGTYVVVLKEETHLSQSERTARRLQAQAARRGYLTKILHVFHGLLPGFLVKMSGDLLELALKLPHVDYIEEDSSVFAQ
T2 sequence (Q8NBP7 153-692 limits assumed): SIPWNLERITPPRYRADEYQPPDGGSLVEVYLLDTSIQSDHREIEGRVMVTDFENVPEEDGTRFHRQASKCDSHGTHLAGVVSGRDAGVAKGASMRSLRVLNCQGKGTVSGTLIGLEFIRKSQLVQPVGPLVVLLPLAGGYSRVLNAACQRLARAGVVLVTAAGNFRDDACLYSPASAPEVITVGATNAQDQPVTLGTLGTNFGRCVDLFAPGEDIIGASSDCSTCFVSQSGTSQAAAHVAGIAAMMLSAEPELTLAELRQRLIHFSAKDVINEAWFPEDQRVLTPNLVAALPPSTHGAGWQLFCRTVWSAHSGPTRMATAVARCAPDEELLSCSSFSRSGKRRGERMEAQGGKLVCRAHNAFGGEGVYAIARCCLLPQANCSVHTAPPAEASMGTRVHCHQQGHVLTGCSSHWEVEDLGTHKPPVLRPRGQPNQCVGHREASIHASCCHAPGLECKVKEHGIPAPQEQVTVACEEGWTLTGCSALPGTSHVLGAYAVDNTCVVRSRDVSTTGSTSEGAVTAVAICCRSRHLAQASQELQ

For data set [3], the target named is T2, PCSK9/LDLR (Homo sapiens). Description: Inhibition of PCSK9 (unknown origin) interaction with LDLR expressed in human HepG2 cells assessed as LDL uptake level at 1 uM measured after 2 hrs by LDL-Dylight 550 dye based fluorescence assay (reference value: 34.8 to 67%). The class given is cell-based. Also on record: scale not given: the % may be the effect or the level left.

Data set [4] addresses T2, PCSK9/LDLR (Homo sapiens). The data set can be described thus: Inhibition of PCSK9 (unknown origin) interaction with LDLR expressed in human HepG2 cells assessed as increase LDLR level on cell membrane at 10 uM measured after 2 hrs by in-cell Western analysis. The data set is classed as cell-based.
The target of data set [5] is T2, PCSK9/LDLR (Homo sapiens). Description: Inhibition of recombinant His-tagged PCSK9 (unknown origin) binding to recombinant […] AB domain (unknown origin) at 10 uM measured after 2 hrs by ELISA. The class given is protein assay. A digest of the protocol: as §2
Data set [6] addresses T2, PCSK9/LDLR (Homo sapiens). Description: Inhibition of recombinant His-tagged PCSK9 (unknown origin) binding to recombinant […] AB domain (unknown origin) at 100 uM measured after 2 hrs by ELISA relative to control. The class given is protein assay. A digest of the protocol:
as §2

Data set [7] addresses T2, PCSK9/LDLR (Homo sapiens). The data set can be described thus: Inhibition of PCSK9 (unknown origin) interaction with LDLR expressed in human HepG2 cells assessed as increase in LDL uptake level at 10 uM measured after 2 hrs by LDL-Dylight 550 dye based fluorescence assay. The class given is cell-based.
Data set [8] has as its target T2, PCSK9/LDLR (Homo sapiens). Description: Inhibition of PCSK9 (unknown origin) interaction with LDLR expressed in human HepG2 cells assessed as LDLR level on cell membrane at 0.1 uM measured after 2 hrs by in-cell Western analysis (reference value: 30.5 to 47.2%). The data set is classed as cell-based. Also on record: scale not given: the % may be the effect or the level left.

Data set [9] deals with T2, PCSK9/LDLR (Homo sapiens). Description: Inhibition of PCSK9 (unknown origin) interaction with LDLR expressed in human HepG2 cells assessed as increase LDLR level on cell membrane measured after 2 hrs by in-cell Western analysis. The data set is classed as cell-based.
Data set [10] has as its target T2, PCSK9/LDLR (Homo sapiens). Described as §1. The class given is protein assay. In short, it runs like this:
as §2

The target in data set [11] is T2, PCSK9/LDLR (Homo sapiens). Description: Inhibition of PCSK9 (unknown origin) interaction with LDLR expressed in human HepG2 cells assessed as LDLR level on cell membrane at 10 uM measured after 2 hrs by in-cell Western analysis (reference value: 30.5 to 47.2%). The data set is classed as cell-based. Also on record: scale not given: the % may be the effect or the level left.

A further data set concerns HepG2. The data set can be described thus: Cytotoxicity against human HepG2 cells assessed as reduction in cell viability at 0.1 to 10 uM measured after 48 hrs by MTT assay. The class given is cell-based. The note with it: hepg2, 48 h. A general note: Formazan colour is commonly taken as a measure of viable cells.
In data set [12] the target is T2, PCSK9/LDLR (Homo sapiens). The data set can be described thus: Inhibition of PCSK9 (unknown origin) interaction with LDLR expressed in human HepG2 cells assessed as LDL uptake level at 0.1 uM measured after 2 hrs by LDL-Dylight 550 dye based fluorescence assay (reference value: 34.8 to 67%). The data set is classed as cell-based. Also on record: scale not given: the % may be the effect or the level left.

Data set [13] has as its target T2, PCSK9/LDLR (Homo sapiens). The data set can be described thus: Inhibition of PCSK9 (unknown origin) interaction with LDLR expressed in human HepG2 cells assessed as LDL uptake level at 10 uM measured after 2 hrs by LDL-Dylight 550 dye based fluorescence assay (reference value: 34.8 to 67%). The data set is classed as cell-based. Also on record: scale not given: the % may be the effect or the level left.

The target in data set [14] is T1, PCSK9/LDLR. The data set can be described thus: Inhibition of PCSK9 (unknown origin) interaction with LDLR expressed in human HepG2 cells assessed as increase in LDL uptake level measured after 24 hrs by LDL-Dylight 550 dye based fluorescence assay. The class given is cell-based.
Target sequence in this assay (Q8NBP7 31-152 limits assumed): as the sequence (Q8NBP7 31-152 limits assumed) above
Target sequence in this assay (Q8NBP7 153-692 limits assumed): as the sequence (Q8NBP7 153-692 limits assumed) above
Target sequence in this assay (P01130 22-860 partner limits assumed): as the sequence (P01130 22-860 partner limits assumed) above

Take H-LILPKHSDAD-OH: the IC50 at PCSK9/LDLR [1] was 1.6 µM. In addition, the Activity in data set [2] was below 93.9%; in [3], below 104%.
With `COc1ccc(-c2cnc(-c3cncn3Cc3ccccc3)n2C)cc1`, the inhibition result in data set [4], in data set [5] and in data set [7] was “inactive” in each case. Further, the inhibition in data set [6] was found to be 18.2%.
Take `CNCCCCCn1cncc1-c1ncc(-c2ncc(-c3ccc(OC)cc3)n2C)n1Cc1ccccc1`: the Activity in [8] is below 77.7%; in data set [2] it was below 101%; in [11], below 102%; in the data set on HepG2 it was “Non-Toxic”; in data set [3], below 104%; in data set [12], 63.6%. In addition, in data set [13], the Activity is 101%. The inhibition entry in data set [9] and in data set [10] was “Dose-dependent effect” in each case. The IC50 on PCSK9/LDLR [1] came out at 1.38 µM.
Regarding `CNCCCCCn1cncc1-c1ncc(-c2ncc(-c3ccc(OC)cc3)n2C)n1CCc1ccccc1`, the inhibition result in data set [10] is “Dose-dependent effect”. On PCSK9/LDLR [1], the IC50 was 3.06 µM.
With `CC(C)C[C@H](C(=O)N1CCN([C@@H](CC(N)=O)C(=O)N[C@@H](CCCNC(=N)N)C(=O)N[C@H]2CCOC2=O)CC1)N1C(=O)N[C@@H](CC(=O)O)C1=O`, the IC50 at PCSK9/LDLR [1] lay in the range of 20 to 40 µM.
For `Cn1cncc1-c1ncc(-c2ncc(-c3ncc(-c4ccccc4)n3C)n2C)n1C`, the EC50 on PCSK9/LDLR [14] was found to be 6 µM.

Broadly, the IC50 is the concentration that inhibits the measured activity by half. The inhibition is the percentage by which the read-out fell short of the control. One may read the EC50 as the midpoint of the concentration-response curve.
